Laboratory results published in ChEMBL document CHEMBL3351863, “Optimization of 2-phenyl-pyrimidine-4-carboxamides towards potent, orally bioavailable and selective P2Y(12) antagonists for inhibition of platelet aggregation” (Bioorg Med Chem Lett, 2014).
Active and inactive are the calls of the source. The rule behind the calls is not given here.

Assays:
[1] = target: T1, P2X purinoceptor 4 (Homo sapiens) (UniProt Q99571); assay: Antagonist activity against P2X4 (unknown origin)
T1 sequence (whole entry): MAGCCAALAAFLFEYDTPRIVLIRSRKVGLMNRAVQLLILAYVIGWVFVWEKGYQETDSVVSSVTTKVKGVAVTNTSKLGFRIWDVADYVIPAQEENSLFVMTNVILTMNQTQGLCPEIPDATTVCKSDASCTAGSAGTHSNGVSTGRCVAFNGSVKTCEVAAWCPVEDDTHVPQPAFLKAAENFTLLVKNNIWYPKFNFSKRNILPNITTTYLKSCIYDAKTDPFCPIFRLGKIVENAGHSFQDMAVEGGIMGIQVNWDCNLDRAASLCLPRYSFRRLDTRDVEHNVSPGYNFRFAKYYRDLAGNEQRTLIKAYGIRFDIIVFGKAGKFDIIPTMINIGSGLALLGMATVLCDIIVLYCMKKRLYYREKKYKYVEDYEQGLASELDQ

[2] = target: P2Y purinoceptor 1 (Homo sapiens) (UniProt P47900); assay: Antagonist activity against P2Y1 (unknown origin) assessed as inhibition of agonist binding up to 10 uM
P2Y purinoceptor 1 (Homo sapiens), sequence (P47900 whole entry): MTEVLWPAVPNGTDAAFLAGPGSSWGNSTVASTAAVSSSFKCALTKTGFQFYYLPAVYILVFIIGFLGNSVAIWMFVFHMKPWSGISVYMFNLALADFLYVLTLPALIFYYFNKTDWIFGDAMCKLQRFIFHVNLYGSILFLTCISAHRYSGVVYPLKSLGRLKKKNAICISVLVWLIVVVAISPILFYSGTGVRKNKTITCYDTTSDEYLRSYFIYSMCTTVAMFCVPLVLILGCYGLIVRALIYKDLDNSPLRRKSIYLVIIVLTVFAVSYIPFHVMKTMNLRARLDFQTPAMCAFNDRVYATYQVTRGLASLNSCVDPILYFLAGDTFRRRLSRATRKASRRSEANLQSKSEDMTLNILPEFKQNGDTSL

[3] = target: T2, P2Y purinoceptor 11 (Homo sapiens) (UniProt Q96G91); assay: Antagonist activity against P2Y11 (unknown origin) assessed as inhibition of agonist binding up to 10 uM
T2 sequence (whole entry): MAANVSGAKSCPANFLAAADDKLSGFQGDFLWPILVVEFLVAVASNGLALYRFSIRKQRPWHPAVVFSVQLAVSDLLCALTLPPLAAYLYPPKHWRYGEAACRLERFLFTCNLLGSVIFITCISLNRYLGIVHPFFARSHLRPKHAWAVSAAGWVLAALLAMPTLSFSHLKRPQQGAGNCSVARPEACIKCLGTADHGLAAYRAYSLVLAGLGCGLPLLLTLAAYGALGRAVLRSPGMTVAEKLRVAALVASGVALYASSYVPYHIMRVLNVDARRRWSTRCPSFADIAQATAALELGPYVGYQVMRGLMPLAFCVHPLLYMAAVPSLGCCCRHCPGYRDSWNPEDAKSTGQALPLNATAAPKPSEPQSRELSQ

[4] = target: P2Y purinoceptor 6 (Homo sapiens) (UniProt Q15077); assay: Antagonist activity against P2Y6 (unknown origin) assessed as inhibition of agonist binding up to 10 uM
P2Y purinoceptor 6 (Homo sapiens), sequence (Q15077 whole entry): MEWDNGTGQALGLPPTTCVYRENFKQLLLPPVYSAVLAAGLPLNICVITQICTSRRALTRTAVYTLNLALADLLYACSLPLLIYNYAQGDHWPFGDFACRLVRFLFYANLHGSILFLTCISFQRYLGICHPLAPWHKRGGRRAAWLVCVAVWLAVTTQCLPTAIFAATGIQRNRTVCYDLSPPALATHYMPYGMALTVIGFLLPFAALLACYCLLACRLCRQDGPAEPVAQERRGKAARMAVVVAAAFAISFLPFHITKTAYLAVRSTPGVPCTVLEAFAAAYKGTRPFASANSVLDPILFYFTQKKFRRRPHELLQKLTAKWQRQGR

[5] = target: T3, P2X purinoceptor 1 (Homo sapiens) (UniProt P51575); assay: Antagonist activity against P2X1 (unknown origin)
T3 sequence (whole entry): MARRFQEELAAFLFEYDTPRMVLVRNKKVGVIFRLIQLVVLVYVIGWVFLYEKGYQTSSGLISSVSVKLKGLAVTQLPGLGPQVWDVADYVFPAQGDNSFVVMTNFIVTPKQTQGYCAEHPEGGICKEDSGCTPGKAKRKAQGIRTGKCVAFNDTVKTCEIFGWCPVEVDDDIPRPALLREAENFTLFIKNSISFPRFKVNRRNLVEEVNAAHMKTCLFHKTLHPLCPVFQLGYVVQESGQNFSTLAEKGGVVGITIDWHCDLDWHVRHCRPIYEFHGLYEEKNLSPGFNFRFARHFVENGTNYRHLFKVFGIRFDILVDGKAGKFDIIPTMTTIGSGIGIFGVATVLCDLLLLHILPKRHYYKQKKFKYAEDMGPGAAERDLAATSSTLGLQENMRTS

[6] = target: P2Y purinoceptor 4 (Homo sapiens) (UniProt P51582); assay: Antagonist activity against P2Y4 (unknown origin) assessed as inhibition of agonist binding up to 10 uM
P2Y purinoceptor 4 (Homo sapiens), sequence (P51582 whole entry): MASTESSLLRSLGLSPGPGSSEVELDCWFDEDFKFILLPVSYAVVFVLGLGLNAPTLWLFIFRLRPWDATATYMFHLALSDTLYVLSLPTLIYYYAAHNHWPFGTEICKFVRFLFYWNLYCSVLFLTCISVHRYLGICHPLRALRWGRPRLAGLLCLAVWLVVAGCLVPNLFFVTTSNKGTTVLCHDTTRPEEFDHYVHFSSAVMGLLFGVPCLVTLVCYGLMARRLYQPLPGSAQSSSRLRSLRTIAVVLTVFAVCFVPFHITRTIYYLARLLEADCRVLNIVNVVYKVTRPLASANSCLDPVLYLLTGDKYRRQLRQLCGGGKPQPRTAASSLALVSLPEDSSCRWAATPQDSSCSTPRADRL

[7] = target: T4, P2X purinoceptor 7 (Homo sapiens) (UniProt Q99572); assay: Antagonist activity against P2X7 (unknown origin)
T4 sequence (whole entry): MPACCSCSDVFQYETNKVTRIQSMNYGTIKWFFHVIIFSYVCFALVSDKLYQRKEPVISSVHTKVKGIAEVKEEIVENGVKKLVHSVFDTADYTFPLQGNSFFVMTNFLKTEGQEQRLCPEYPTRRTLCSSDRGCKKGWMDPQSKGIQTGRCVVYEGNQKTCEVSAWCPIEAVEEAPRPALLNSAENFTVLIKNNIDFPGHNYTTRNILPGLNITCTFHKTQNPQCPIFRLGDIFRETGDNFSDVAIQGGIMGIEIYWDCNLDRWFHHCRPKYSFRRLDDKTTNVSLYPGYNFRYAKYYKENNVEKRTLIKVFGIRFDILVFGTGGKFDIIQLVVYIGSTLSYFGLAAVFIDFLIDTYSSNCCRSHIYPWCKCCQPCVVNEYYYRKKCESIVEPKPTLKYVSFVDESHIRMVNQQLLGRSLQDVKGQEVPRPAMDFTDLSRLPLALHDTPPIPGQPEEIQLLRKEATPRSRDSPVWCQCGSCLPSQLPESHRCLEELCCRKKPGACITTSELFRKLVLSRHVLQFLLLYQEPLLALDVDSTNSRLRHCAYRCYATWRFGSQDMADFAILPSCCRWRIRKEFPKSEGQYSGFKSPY

[8] = target: T5, P2X purinoceptor 2 (Homo sapiens) (UniProt Q9UBL9); assay: Antagonist activity against P2X2 (unknown origin)
T5 sequence (whole entry): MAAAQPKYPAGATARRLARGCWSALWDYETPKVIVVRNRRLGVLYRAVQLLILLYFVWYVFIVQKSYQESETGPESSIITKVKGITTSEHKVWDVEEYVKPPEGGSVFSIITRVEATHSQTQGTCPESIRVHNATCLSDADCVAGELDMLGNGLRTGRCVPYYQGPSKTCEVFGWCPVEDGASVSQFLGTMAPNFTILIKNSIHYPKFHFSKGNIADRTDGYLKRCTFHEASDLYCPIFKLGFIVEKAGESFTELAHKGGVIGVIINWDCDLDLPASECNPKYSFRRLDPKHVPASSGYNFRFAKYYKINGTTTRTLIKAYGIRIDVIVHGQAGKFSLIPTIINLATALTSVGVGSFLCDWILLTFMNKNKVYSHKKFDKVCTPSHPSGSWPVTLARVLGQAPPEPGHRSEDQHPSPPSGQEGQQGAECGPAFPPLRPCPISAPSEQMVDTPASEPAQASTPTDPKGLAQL

[9] = target: P2Y purinoceptor 2 (Homo sapiens) (UniProt P41231); assay: Antagonist activity against P2Y2 (unknown origin) assessed as inhibition of agonist binding up to 10 uM
P2Y purinoceptor 2 (Homo sapiens), sequence (P41231 whole entry): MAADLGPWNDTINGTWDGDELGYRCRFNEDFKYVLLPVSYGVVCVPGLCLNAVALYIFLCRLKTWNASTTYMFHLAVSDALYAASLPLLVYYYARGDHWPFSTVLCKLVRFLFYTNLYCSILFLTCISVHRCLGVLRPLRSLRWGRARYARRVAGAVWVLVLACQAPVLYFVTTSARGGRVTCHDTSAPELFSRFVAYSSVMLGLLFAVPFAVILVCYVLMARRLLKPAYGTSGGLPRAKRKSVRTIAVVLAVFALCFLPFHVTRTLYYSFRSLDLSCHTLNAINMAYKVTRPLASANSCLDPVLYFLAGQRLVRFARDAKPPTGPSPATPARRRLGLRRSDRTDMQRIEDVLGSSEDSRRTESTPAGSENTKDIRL

[10] = target: T6, P2Y purinoceptor 13 (Homo sapiens) (UniProt Q9BPV8); assay: Antagonist activity against P2Y13 (unknown origin) assessed as inhibition of agonist binding up to 10 uM
T6 sequence (whole entry): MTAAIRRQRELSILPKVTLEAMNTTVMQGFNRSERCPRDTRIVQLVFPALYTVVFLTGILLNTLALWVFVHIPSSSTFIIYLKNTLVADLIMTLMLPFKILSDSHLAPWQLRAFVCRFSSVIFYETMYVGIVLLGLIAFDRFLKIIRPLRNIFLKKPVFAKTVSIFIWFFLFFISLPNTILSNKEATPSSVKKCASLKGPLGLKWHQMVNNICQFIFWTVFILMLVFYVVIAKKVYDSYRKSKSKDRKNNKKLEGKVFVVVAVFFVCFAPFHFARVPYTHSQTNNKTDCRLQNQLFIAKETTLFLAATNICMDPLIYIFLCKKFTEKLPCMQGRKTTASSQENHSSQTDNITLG

[11] = target: T7, P2X purinoceptor 3 (Homo sapiens) (UniProt P56373); assay: Antagonist activity against P2X3 (unknown origin)
T7 sequence (whole entry): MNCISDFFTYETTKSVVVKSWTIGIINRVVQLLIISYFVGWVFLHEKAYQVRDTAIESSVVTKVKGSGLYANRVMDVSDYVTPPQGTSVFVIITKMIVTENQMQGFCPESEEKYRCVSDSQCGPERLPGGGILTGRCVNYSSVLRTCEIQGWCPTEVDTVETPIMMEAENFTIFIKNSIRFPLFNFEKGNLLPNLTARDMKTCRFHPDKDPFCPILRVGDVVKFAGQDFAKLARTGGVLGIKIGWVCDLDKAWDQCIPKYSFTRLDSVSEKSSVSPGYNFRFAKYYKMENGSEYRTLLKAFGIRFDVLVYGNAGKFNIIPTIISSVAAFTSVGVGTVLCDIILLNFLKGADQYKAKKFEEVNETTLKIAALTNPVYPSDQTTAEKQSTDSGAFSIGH

P2Y purinoceptor 12 = P2Y purinoceptor 12 (Homo sapiens, UniProt Q9H244); assay: Displacement of [3H]-2-methyl-thio-adenosine 5'-diphosphate from human recombinant P2Y12 expressed in CHO cell membranes by scintillation counting method
P2Y purinoceptor 12, sequence (Q9H244 whole entry): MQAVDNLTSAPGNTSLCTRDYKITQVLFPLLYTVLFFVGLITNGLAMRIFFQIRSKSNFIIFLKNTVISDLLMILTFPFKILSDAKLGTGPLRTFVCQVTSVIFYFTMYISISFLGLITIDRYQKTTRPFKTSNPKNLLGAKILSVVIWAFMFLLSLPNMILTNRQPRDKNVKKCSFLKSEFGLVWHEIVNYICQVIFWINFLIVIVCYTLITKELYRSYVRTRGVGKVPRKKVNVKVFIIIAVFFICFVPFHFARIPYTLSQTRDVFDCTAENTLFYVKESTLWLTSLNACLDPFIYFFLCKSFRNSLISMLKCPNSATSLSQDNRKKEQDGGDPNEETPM
Summary of the method: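 CHO cells expressing recombinant P2Y₁₂ receptors, incubated with tritium-labeled 2-methyl-thio-adenosine 5'-diphosphate plus test compound; IC₅₀ from displacement curves, each point in triplicate; reference compound run with every compound set, and set re-analyzed if its IC₅₀ fell outside pre-set 95% confidence interval.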

[12] = Potency shift, ratio of IC50 for inhibition of ADP-induced platelet aggregation in human platelet rich plasma to IC50 for displacement of [3H]-2-methyl-thio-adenosine 5'-diphosphate from human recombinant P2Y12 expressed in CHO cell membranes
[13] = (§1) Cmax in Wistar rat at 10 mg/kg, po; assay type: ADME, organism-based; set-up: dose 10 mg/kg, route oral; conditions: Wistar, in vivo
Summary of the method: (§2)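 Rats dosed by iv infusion at 1 mg/kg (n = 2) or orally at 10 mg/kg (n = 3); plasma levels measured, limit of quantification ca. 1 ng/mL.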

Cytochrome P450 3A4 [14] = target: T8, Cytochrome P450 3A4 (Homo sapiens, UniProt P08684); assay: Inhibition of CYP3A4 in human liver microsomes assessed as reduction in testosterone 6beta-hydroxylation; assay type: ADME
T8 sequence (P08684 whole entry): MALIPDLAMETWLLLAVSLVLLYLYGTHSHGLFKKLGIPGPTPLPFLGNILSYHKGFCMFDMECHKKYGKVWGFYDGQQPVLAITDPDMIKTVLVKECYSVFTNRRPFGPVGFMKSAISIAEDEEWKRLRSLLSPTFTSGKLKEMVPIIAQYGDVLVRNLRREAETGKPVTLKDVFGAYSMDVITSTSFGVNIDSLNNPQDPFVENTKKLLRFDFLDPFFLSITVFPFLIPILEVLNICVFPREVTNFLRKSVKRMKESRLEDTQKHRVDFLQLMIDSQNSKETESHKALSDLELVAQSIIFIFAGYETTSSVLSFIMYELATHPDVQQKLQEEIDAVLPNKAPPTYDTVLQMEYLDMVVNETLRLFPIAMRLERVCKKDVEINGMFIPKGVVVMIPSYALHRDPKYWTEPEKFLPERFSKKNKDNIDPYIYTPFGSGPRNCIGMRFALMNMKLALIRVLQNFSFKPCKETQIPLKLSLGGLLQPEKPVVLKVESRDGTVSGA

Platelet [15] = assay: Inhibition of ADP-induced platelet aggregation in human platelet rich plasma by in-vitro light transmission aggregometry assay; assay type: functional; conditions: Homo sapiens, Platelet, Plasma
Summary of the method: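 Human platelet-rich plasma incubated with compound, aggregation induced by 3 µM ADP and read by light transmission aggregometry; IC₅₀ derived from concentration–response curve.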

Cytochrome P450 3A4 [16] = target: T8, Cytochrome P450 3A4; assay: Inhibition of CYP3A4 in human liver microsomes assessed as reduction in midazolam 1'-hydroxylation; assay type: ADME
[17] = target: Voltage-gated inwardly rectifying potassium channel KCNH2 (Homo sapiens, UniProt Q12809); assay: Inhibition of human ERG expressed in HEK cells by patch-clamp assay; assay type: cell-based; conditions: hek293
Voltage-gated inwardly rectifying potassium channel KCNH2, sequence (Q12809 whole entry): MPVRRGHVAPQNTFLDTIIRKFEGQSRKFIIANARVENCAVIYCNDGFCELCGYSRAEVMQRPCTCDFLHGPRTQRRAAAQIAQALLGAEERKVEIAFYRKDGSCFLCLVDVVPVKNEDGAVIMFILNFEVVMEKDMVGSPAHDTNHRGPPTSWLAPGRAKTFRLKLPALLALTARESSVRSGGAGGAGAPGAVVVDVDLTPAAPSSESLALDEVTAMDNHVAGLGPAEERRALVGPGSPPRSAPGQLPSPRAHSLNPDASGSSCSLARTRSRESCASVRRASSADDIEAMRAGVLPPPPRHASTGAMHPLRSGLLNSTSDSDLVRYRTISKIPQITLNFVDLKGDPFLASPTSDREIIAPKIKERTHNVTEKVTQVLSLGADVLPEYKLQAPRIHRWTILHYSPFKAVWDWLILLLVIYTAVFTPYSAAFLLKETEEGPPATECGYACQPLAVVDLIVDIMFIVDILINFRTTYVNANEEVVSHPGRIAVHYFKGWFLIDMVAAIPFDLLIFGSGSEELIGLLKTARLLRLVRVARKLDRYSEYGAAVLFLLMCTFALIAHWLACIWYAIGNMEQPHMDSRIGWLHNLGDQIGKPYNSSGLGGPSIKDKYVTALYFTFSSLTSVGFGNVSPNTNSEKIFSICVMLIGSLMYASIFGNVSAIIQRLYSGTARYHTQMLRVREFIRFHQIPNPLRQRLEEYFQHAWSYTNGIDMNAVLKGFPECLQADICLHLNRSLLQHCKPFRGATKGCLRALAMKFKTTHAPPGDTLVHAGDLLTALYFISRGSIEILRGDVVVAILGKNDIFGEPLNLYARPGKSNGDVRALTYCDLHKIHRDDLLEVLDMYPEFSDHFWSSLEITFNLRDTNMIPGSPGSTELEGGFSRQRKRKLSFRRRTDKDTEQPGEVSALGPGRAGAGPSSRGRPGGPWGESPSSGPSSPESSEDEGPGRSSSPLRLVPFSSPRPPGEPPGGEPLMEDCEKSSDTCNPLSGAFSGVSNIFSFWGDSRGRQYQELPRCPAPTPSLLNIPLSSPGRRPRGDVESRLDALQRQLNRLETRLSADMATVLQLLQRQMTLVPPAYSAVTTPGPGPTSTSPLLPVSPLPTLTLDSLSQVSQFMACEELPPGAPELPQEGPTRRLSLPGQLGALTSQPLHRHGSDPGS

Cytochrome P450 2C9 = Cytochrome P450 2C9 (Homo sapiens, UniProt P11712); assay: Inhibition of CYP2C9 in human liver microsomes assessed as reduction in diclofenac 4'-hydroxylation; assay type: ADME
Cytochrome P450 2C9, sequence (P11712 whole entry): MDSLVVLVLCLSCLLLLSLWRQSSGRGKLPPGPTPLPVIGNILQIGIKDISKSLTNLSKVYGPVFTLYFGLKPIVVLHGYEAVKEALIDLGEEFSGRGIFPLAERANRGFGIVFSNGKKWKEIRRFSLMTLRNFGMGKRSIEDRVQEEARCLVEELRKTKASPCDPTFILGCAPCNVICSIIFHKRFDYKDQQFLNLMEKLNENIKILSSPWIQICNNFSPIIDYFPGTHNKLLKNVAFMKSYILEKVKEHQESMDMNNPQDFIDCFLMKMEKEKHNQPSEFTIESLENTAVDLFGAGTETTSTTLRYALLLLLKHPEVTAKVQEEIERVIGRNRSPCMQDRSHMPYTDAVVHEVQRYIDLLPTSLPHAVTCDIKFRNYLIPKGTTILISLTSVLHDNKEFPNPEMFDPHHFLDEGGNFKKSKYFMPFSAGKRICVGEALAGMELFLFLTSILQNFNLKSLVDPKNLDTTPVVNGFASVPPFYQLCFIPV

Platelet [18] = assay: Inhibition of ADP-induced platelet aggregation in human platelet rich plasma assessed as remaining activity at 500 nM by in-vitro light transmission aggregometry assay; assay type: functional
Summary of the method: (§3)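 Light transmission aggregometry in human platelet-rich plasma; compound incubated, aggregation triggered with 3 µM ADP; remaining activity (RA) recorded at a single compound level (1000, 500 or 100 nM).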

[19] = Solubility in neutral pH; assay type: physicochemical
Cytochrome P450 2D6 = Cytochrome P450 2D6 (Homo sapiens, UniProt P10635); assay: Inhibition of CYP2D6 in human liver microsomes assessed as reduction in dextromethorphan-O demethylation; assay type: ADME
Cytochrome P450 2D6, sequence (P10635 whole entry): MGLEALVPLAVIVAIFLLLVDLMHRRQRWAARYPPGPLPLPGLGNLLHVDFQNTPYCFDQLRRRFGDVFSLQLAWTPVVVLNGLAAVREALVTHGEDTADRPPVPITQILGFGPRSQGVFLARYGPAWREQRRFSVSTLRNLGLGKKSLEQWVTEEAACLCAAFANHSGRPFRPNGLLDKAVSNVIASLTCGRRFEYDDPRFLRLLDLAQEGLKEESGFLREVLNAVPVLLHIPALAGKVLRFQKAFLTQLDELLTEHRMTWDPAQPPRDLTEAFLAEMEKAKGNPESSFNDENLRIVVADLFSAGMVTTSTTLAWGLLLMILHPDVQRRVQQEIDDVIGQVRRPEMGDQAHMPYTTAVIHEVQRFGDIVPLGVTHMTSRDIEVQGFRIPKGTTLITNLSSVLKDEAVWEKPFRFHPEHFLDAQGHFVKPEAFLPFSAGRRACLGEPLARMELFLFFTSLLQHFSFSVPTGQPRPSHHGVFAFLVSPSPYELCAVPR

[20] = Half life in Wistar rat at 1 mg/kg, iv or 10 mg/kg, po; assay type: ADME, organism-based; conditions: in vivo; summary of the method: as §2
Rattus norvegicus [21] = assay: AUC in Wistar rat at 10 mg/kg, po; assay type: ADME, organism-based, Plasma; set-up: dose 10 mg/kg, route oral; conditions: in vivo; summary of the method: as §2
Platelet [22] = assay: Inhibition of ADP-induced platelet aggregation in human platelet rich plasma assessed as remaining activity at 100 nM by in-vitro light transmission aggregometry assay; assay type: functional; summary of the method: as §3
Rattus norvegicus [23] = assay: Oral bioavailability in Wistar rat at 10 mg/kg; assay type: ADME, organism-based; conditions: in vivo; summary of the method: as §2
Liver microsome [24] = assay: Metabolic stability assay in human liver microsomes assessed as parent drug disappearance at 1 uM after 20 mins by HPLC and mass spectrometry method; assay type: ADME
Liver microsome [25] = assay: Metabolic stability assay in rat liver microsomes assessed as parent drug disappearance at 1 uM after 20 mins by HPLC and mass spectrometry method; assay type: ADME
[26] = Protein binding in human plasma; assay type: ADME, cell-free; conditions: read-out: PPB (converted)
[27] = Solubility in basic pH; assay type: physicochemical
[28] = Volume of distribution at steady state in Wistar rat at 1 mg/kg, iv or 10 mg/kg, po; assay type: ADME, organism-based; conditions: in vivo, read-out: Vdss; summary of the method: as §2
Rattus norvegicus [29] = assay: as §1; assay type: ADME, organism-based; set-up: dose 10 mg/kg, route oral; conditions: in vivo, BLD = below limit of detection; summary of the method: as §2

Row | SMILES | Ratio IC50 [12] | inhibition (INH) (Cytochrome P450 3A4 [14]) | IC50 (Platelet [15]) [µM] | inhibition (INH) (Cytochrome P450 3A4 [16]) | inhibition (INH) [17] | inhibition (INH) (Cytochrome P450 2C9) | Activity (Platelet [18]) [%] | solubility [19] | inhibition (INH) (Cytochrome P450 2D6) | Activity (Platelet [22]) [%] | Stability (Liver microsome [24]) | Stability (Liver microsome [25]) | solubility [27] | other results
1 | CCCCOC(=O)N1CCN(C(=O)[C@H](CCC(=O)O)NC(=O)c2cc([C@H]3C[C@@H]3COC)nc(-c3ccccc3)n2)CC1 |  |  |  |  |  |  |  |  |  |  |  |  |  | inhibition [1]: inactive; inhibition [2]: inactive; inhibition [3]: inactive; inhibition [4]: inactive; inhibition [5]: inactive; inhibition [6]: inactive; inhibition [7]: inactive; inhibition [8]: inactive; inhibition [9]: inactive; inhibition [10]: inactive; inhibition [11]: inactive
2 | CCOC(=O)N1CCN(C(=O)[C@H](CCC(=O)O)NC(=O)c2cc(NCCO)nc(-c3ccccc3)n2)CC1 | 0.67 | Not Active | 0.114 | Not Active | Not Active | Not Active | <30 | soluble | Not Active | <70 | Stable | Stable | soluble | IC50 (P2Y purinoceptor 12): 0.169 µM; Cmax [13]: 17.5 nM; half-life [20]: 12 min; AUC (Rattus norvegicus [21]): 8.44 nM·h; F (Rattus norvegicus [23]): 3%; fraction unbound [26]: 0.135; Vd [28]: 1 L/kg
3 | CCOC(=O)N1CCN(C(=O)[C@H](CCC(=O)O)NC(=O)c2cc(-c3ccc[n+]([O-])c3)nc(-c3ccccc3)n2)CC1 | 0.98 | Not Active | 0.126 | Not Active | Not Active | Not Active | <30 | soluble | Not Active | <70 | Stable | Stable | soluble | Cmax (Rattus norvegicus [29]): BLD; AUC (Rattus norvegicus [21]; BLD = below limit of detection): BLD
